The source of these data is ChEMBL document CHEMBL1671834, “Novel 3-aryl indoles as progesterone receptor antagonists for uterine fibroids” (ACS Med Chem Lett, 2011).

Usually Ki stands for a measure of affinity in units of concentration, obtained from inhibition or displacement. Read a low Ki as higher affinity. In general, ED50 refers to the midpoint of the dose-response relation. The term clearance denotes the volume of plasma or blood freed of the substance per unit of time. The term Vd denotes a proportionality between amount in the body and measured concentration, not a real space. High values mean wide distribution into tissue, low ones little distribution into tissue. One may read the bioavailability as dose-corrected exposure relative to a reference, in per cent. Low readings indicate little systemic uptake, high ones much systemic uptake. Usually half-life stands for the time needed for the level to fall by half in the phase considered. Read a low half-life as rapid decline. As usually defined, the Tmax is the time from dosing to the highest level.

Data set [1] addresses T1, Mineralocorticoid receptor (Homo sapiens, UniProt P08235).
T1 sequence (P08235 whole entry): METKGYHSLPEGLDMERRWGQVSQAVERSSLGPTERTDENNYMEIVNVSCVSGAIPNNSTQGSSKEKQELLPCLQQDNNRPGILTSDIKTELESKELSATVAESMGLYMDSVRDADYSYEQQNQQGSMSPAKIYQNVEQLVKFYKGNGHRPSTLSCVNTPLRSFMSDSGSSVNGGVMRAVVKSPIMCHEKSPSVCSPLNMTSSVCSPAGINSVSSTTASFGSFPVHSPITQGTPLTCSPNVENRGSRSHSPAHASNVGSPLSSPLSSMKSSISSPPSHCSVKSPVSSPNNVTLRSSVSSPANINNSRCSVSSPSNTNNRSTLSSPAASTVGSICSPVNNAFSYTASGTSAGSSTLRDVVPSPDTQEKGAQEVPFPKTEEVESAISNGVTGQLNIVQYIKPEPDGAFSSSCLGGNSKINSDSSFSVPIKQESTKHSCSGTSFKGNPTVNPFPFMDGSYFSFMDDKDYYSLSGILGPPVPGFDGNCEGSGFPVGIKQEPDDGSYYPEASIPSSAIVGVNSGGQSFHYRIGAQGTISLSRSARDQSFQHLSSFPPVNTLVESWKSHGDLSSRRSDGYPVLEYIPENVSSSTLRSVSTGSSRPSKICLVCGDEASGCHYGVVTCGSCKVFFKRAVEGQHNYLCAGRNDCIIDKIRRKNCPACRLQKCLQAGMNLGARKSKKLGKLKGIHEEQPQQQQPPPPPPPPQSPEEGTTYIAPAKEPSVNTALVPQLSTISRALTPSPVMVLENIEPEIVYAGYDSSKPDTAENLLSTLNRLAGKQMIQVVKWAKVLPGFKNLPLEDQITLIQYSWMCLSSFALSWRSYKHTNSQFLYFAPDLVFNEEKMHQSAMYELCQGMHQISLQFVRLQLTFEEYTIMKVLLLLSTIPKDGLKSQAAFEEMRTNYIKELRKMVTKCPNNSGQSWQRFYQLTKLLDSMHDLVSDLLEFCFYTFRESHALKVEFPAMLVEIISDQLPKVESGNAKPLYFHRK
Put plainly: Displacement of [3H]methyltrienolone from human mineralocorticoid receptor expressed in HEK293 cells. The data set is classed as cell-based. An outline of the steps: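 Competitive binding to recombinant full-length human receptors against tritium-labelled standards. Values are geometric means of at least duplicate determinations.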
A general note: In a radioligand displacement assay an active substance lowers the binding of a labelled ligand.

The test system of data set [2] is Oryctolagus cuniculus. Description: Antagonist activity at progesterone receptor in estrogen-primed immature New Zealand White rabbit assessed as inhibition of progesterone-induced endometrial transformation at 1 mg/kg, sc by McPhail assay. The data set is classed as functional, organism-based. More on the design: dose 1 mg/kg. An outline of the steps:
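Immature rabbits primed with estrogen, given progesterone 1 mg/kg with test compound at various sc doses. Endometrial transformation scored by McPhail Index.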

Data set [3] concerns Rattus norvegicus. Description: Antagonist activity at progesterone receptor in orally dosed ovariectomized Sprague-Dawley rat assessed as reversal of R5020-induced down-regulation of estradiol-induced increase in complement 3 mRNA expression by C3 rat uterine assay. The data set is classed as functional. Conditions: po. An outline of the steps: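 Ovariectomized rats dosed orally (mg/kg dose response). Estrogen (E2, 0.05 mg/kg) induces complement C3 mRNA in uterus. Progestin R5020 (0.1 mg/kg) down-regulates it. Read-out is reversal of the R5020 effect, expressed as fold over asoprisnil (5 mg/kg). ED50 derived from the dose response.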

Data set [4] deals with Oryctolagus cuniculus. Put plainly: Agonist activity at progesterone receptor in estrogen-primed immature New Zealand White rabbit assessed as stimulation of progesterone-induced endometrial transformation at 30 mg/kg, sc by McPhail assay. More on the design: dose 30 mg/kg. The data set is classed as functional, organism-based. An outline of the steps: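 Immature rabbits primed with estrogen, dosed sc without progesterone. Endometrial transformation scored by McPhail Index.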

Data set [5] can be described thus: Clearance in rat. The data set is classed as ADME, organism-based. Conditions: in vivo. An outline of the steps: (§1)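 Compound given to rats as an oral suspension. Bioavailability, tmax, elimination half-life, volume of distribution and clearance determined.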
A short description of data set [6]: Volume of distribution in rat. Conditions: in vivo. The data set is classed as ADME, organism-based. An outline of the steps: as §1
Data set [7] is described as follows: Oral bioavailability in rat. Type of data set: ADME, organism-based. Conditions: in vivo. An outline of the steps:
as §1

Data set [8] can be described thus: Elimination half life in rat. Type of data set: ADME, organism-based. To be noted: in vivo. An outline of the steps:
as §1

Data set [9] can be described thus: Tmax in rat. The data set is classed as ADME, organism-based. Conditions: in vivo. An outline of the steps: as §1

The source made the active and inactive calls. A value given as a limit tells only on which side of the number the result lay.

In data set [1], `Cn1cc(-c2ccc(C#N)cc2)c2ccc(NS(C)(=O)=O)cc21` had a Ki above 4.17 µM.
For `CC(C)n1cc(-c2ccc(C#N)cc2)c2ccc(NS(C)(=O)=O)cc21`, the inhibition constant (Ki) in data set [1] stood at 1.49 µM.
In turn, `CCn1cc(-c2ccc(C#N)cc2)c2ccc(NS(C)(=O)=O)cc21` had a Ki in [1] of 1.77 µM.
Take `Cc1cc(-c2cn(C(C)C)c3cc(NS(C)(=O)=O)ccc23)ccc1C#N`: in data set [1], the affinity, expressed as Ki, was 0.126 µM.
For `CC(C)n1cc(-c2ccc(C#N)c(F)c2)c2ccc(NS(C)(=O)=O)cc21`, the result in data set [2] and in [4] was Active. The ED50 in data set [3] is 0.33 mg/kg. Besides, the clearance in data set [5] is 2.5 mL/min/kg. For the same compound, the distribution volume (Vd) in data set [6] is 2.3 L/kg. The same compound returned a bioavailability in data set [7] of 31.4%. The compound also gave a Ki in data set [1] of 0.849 µM. In data set [8], this compound had a half-life of 19.8 h. Moreover, in [9], the time of peak concentration (Tmax) stood at 4 h.
`COc1cc(-c2cn(C(C)C)c3cc(NS(C)(=O)=O)ccc23)ccc1C#N`: the affinity in data set [1] corresponds to a Ki of 1.39 µM.
In data set [1], `CC[C@@H](C)n1cc(-c2ccc(C#N)cc2)c2ccc(NS(C)(=O)=O)cc21` returned a Ki of 1.44 µM. This Ki and that of the compound before are within 1.5-fold of each other.
As to `CC[C@H](C)n1cc(-c2ccc(C#N)cc2)c2ccc(NS(C)(=O)=O)cc21`, in [1], the affinity, expressed as Ki, was 1 µM.
As for `CC(c1ccc(F)cc1)(c1c[nH]c2c(NS(C)(=O)=O)cccc12)C1CC1` (stereo not drawn), the affinity in [1], expressed as Ki, was 0.00064 µM.
The same measure, in the same setting: with `COc1ccc(C(c2ccccc2)c2c[nH]c3ccccc23)cc1` (stereo not drawn) the figure was 0.0868 µM.
